The sample as a whole holds a higher share of hits than the screen did.
HCT116 PTEN-null = growth suppressors of cells with PTEN tumor suppressor deletion; viability, % at 10 µM; HCT116 PTEN-null viability, CellTiter-Glo, 60 h; active compounds read low; 140,000 tested, 1.2% active;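 active = viability at or below a set limit, 4 SD under the median of all tested compounds, cut at about 3.7% in these data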;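 note: PTEN knockout HCT116 line with beta catenin targeted HCT116 as companion control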
bCat KO growth = beta-catenin-lacking colon tumor cell growth suppression | HCT116 beta-catenin knockout viability, CellTiter-Glo, 60 h; active compounds read low | viability, % at 10 µM | 140,000 tested, 1.5% active | AID 818;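 active = viability at or under a set limit, the compound median less 4 SD, cut at about 6% in these data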;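 note: 0% = Hyamine 1622 control at 20 µM and 100% = untreated cell control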
HUVEC prolif 384 = blocks proliferation of human endothelial cells. HUVEC proliferation, CellTiter-Glo luminescence, 72 h; active compounds read low. viability, % at 10 µM (by protocol). 86,000 tested, 1.1% active. AID 648;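 active = viability at or below 30%; inactive = viability above 30%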;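 note: 100% = median luminescence of DMSO-only cell control wells on each plate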
H69AR inhibit = growth inhibitors of human H69AR lung tumor cells | H69AR lung tumor viability, ATP luminescence, 72 h; active compounds read low | viability, % at 10 µM | 85,000 tested, 6% active;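 active = viability at or below 40%; inactive = viability above 40%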;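 note: multidrug resistant small cell line overexpressing MRP-1 efflux transporter; 100% = mean luminescence of untreated control wells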
Lung fibro prol = blocks proliferation of human lung fibroblasts; LL 47 human lung fibroblast viability, ATP luminescence; active compounds read low; viability, % at 10 µM; 85,000 tested, 1.1% active; AID 719;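 active = viability at or below 50% in the single dose screen; inactive = viability above 50%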;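 note: compound exposure lasted 72 h before the ATP readout; 100% = median luminescence of untreated cell-only wells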
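material = human LL 47 lung fibroblast cells | dosing = compounds added from tenfold dosing solution, 0.1% DMSO final | timing = overnight cell rest, 72 h compound treatment at 37 °C | measured by = CellTiter-Glo luminescence measuring cellular ATP | evaluation = % viability versus median cells-only luminescence | control set = cell-only wells, no compound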
Starred values were filed as active, the others as inactive.

Results for O=c1c(Cl)nc2cc(Cl)ccc2n1CCNc1ncc(C(F)(F)F)cc1Cl ?
HCT116 PTEN-null: 1.2*; bCat KO growth: 1.4*

How did O=C(c1ccco1)n1nc(-c2ccc(Cl)cc2)nc1NCc1ccco1 do in these assays?
HCT116 PTEN-null: 78.9; bCat KO growth: 66.8; HUVEC prolif 384: 41.4; H69AR inhibit: 36.4*; Lung fibro prol: 81.7

What do the screens show for `COc1ccc(OCc2nnc3n2N=C(c2ccc(C)cc2)CS3)cc1`?
HCT116 PTEN-null: 86.8; bCat KO growth: 94.7; HUVEC prolif 384: 87.7; H69AR inhibit: 94.6; Lung fibro prol: 90.6

Results for Cc1nc2ccc(S(=O)(=O)NC(C(=O)Nc3nccs3)C(C)C)cc2s1 (stereo not drawn) ?
HCT116 PTEN-null: 90.5; bCat KO growth: 92.5; HUVEC prolif 384: 97.7; H69AR inhibit: 95.3; Lung fibro prol: 98.2

What do the screens show for `Cc1ccc(OCC(=O)N/N=C\c2ccncc2)c(C)c1`?
HCT116 PTEN-null: 106.3; bCat KO growth: 96.3

What do the screens show for `CCCCN1CCc2c1nc1ccc(Br)cc1c2N`?
HCT116 PTEN-null: 6.4; bCat KO growth: 7.6; HUVEC prolif 384: 13.3*; H69AR inhibit: 68.0; Lung fibro prol: 28.1*

Results for CC(=O)NC(Cc1c[nH]c2ccccc12)C(=O)OCC(=O)Nc1ccc2c(c1)OCO2 (stereo not drawn) ?
HCT116 PTEN-null: 86.3; bCat KO growth: 83.2; HUVEC prolif 384: 82.8; H69AR inhibit: 12.6*; Lung fibro prol: 93.3

What do the screens show for `COC(=O)c1cc(Cl)c(NC(=O)c2cc3ccccc3o2)cc1OC`?
HCT116 PTEN-null: 30.4; bCat KO growth: 48.0

Results for O=C1CCCC(=O)C1=Cc1c[nH]c2ccccc12 ?
HCT116 PTEN-null: 106.1; bCat KO growth: 98.0

What do the screens show for `FC(F)(F)c1nnc2c(Sc3ccc(Cl)cc3)nc3ccccc3n12`?
HCT116 PTEN-null: 5.5; bCat KO growth: 2.8*

Results for CCOC(=O)c1c(CN2CCN(C)CC2)n(C)c2cc(Br)c(OC)cc12 ?
HCT116 PTEN-null: 77.4; bCat KO growth: 82.1; HUVEC prolif 384: 33.1; H69AR inhibit: 7.3*; Lung fibro prol: 71.0

What do the screens show for `Cc1ccccc1NC(=O)Cn1nc(C(F)(F)F)cc1C1CC1`?
HCT116 PTEN-null: 90.0; bCat KO growth: 91.3

What do the screens show for `COc1ccc(S(=O)(=O)Nc2ccc(O)c(Sc3ncn[nH]3)c2)cc1`?
HCT116 PTEN-null: 88.9; bCat KO growth: 97.5; HUVEC prolif 384: 86.4; H69AR inhibit: 91.8; Lung fibro prol: 92.0

What do the screens show for `CCCCCCCCOC(=O)C1=C(C)Nc2nnnn2C1c1cccs1` (stereo not drawn)?
HCT116 PTEN-null: 66.6; bCat KO growth: 65.2; HUVEC prolif 384: 2.5*; H69AR inhibit: 62.0; Lung fibro prol: 100.4

How did CN(C1CCCCC1)S(=O)(=O)c1ccc2c(c1)c(=O)c(C(=O)N1CCc3ccccc3C1)cn2C do in these assays?
HCT116 PTEN-null: 86.3; bCat KO growth: 81.7; HUVEC prolif 384: 93.5; H69AR inhibit: 5.9*; Lung fibro prol: 91.4

How did C=CCc1cccc2cc(C(=O)OCC(=O)c3ccccc3)c(=O)oc12 do in these assays?
HCT116 PTEN-null: 108.3; bCat KO growth: 100.0; HUVEC prolif 384: 101.7; H69AR inhibit: 99.9; Lung fibro prol: 109.6

What do the screens show for `O=c1c2ccc([N+](=O)[O-])c3cccc(c32)c2nc3ccccc3n12`?
HCT116 PTEN-null: 5.0; bCat KO growth: 11.8

How did COc1ccc(S(=O)(=O)N(CC(=O)NCC2CCCO2)c2ccc(F)cc2)cc1OC (stereo not drawn) do in these assays?
HCT116 PTEN-null: 91.4; bCat KO growth: 108.6; HUVEC prolif 384: 111.7; H69AR inhibit: 97.0; Lung fibro prol: 94.3

How did O=C(CC1(O)C(=O)N(Cc2cccc3ccccc23)c2ccccc21)c1cccnc1 (stereo not drawn) do in these assays?
HCT116 PTEN-null: 13.5; bCat KO growth: 11.6; HUVEC prolif 384: 39.6; H69AR inhibit: 19.7*; Lung fibro prol: 53.1

Results for Cc1ccc(C)c(NC(=O)Cn2nc(C(F)(F)F)cc2C2CC2)c1 ?
HCT116 PTEN-null: 10.2; bCat KO growth: 5.3*

What do the screens show for `S=C(Nc1ccc(N2CCOCC2)cc1)Nc1ccc2nc(-c3ccco3)c(-c3ccco3)nc2c1`?
HCT116 PTEN-null: 77.3; bCat KO growth: 67.9; HUVEC prolif 384: 53.5; H69AR inhibit: 32.7*; Lung fibro prol: 113.1

How did O=C(Nc1cccc(NC(=O)c2ccc(-c3cccc(Br)c3)o2)c1)c1ccco1 do in these assays?
HCT116 PTEN-null: 38.8; bCat KO growth: 50.5; HUVEC prolif 384: 60.7; H69AR inhibit: 25.3*; Lung fibro prol: 103.6

Results for Cc1ccc(-c2nn(-c3ccccc3)c3[nH]c(=O)c(CNCc4ccccc4)cc23)cc1 ?
HCT116 PTEN-null: 13.4; bCat KO growth: 3.5*; HUVEC prolif 384: 4.8*; H69AR inhibit: 92.4; Lung fibro prol: 72.4

How did CN1c2ccccc2C(C)(C)C12CC(c1ccc(Cl)c(S(=O)(=O)N3CCCC3)c1)=NO2 (stereo not drawn) do in these assays?
HCT116 PTEN-null: 81.9; bCat KO growth: 72.8

How did O=C(COc1ccc(S(=O)(=O)N2CCOCC2)cc1)Nc1ccc2c(c1)OCCO2 do in these assays?
HCT116 PTEN-null: 95.5; bCat KO growth: 100.1; HUVEC prolif 384: 93.8; Lung fibro prol: 92.2

What do the screens show for `Cc1nc(Nc2nc(CSc3nc4ccccc4[nH]3)cc(=O)[nH]2)nc2ccccc12`?
HCT116 PTEN-null: 3.7*; bCat KO growth: 3.6*

How did Cc1ccc2c(c1)c1c3n2CCCN(Cc2ccccc2)C3CCC1 (stereo not drawn) do in these assays?
HCT116 PTEN-null: 76.3; bCat KO growth: 77.9; HUVEC prolif 384: 82.3; H69AR inhibit: 36.4*; Lung fibro prol: 86.0

Results for COc1ccc2cc(C(=O)NCc3ccco3)c(=O)oc2c1 ?
HCT116 PTEN-null: 93.0; bCat KO growth: 86.6; HUVEC prolif 384: 116.7; H69AR inhibit: 99.0; Lung fibro prol: 107.5

Results for Cc1noc(C)c1COC(=O)c1ccc2c(c1)S(=O)(=O)c1ccccc1C2=O ?
HCT116 PTEN-null: 96.1; bCat KO growth: 99.3; HUVEC prolif 384: 95.4; H69AR inhibit: 83.6; Lung fibro prol: 106.6

What do the screens show for `CCOC(=O)C1=C(C)N(C)C(=O)NC1c1c(C)nn(-c2ccc(C)cc2)c1Cl` (stereo not drawn)?
bCat KO growth: 78.3; HUVEC prolif 384: 87.7; H69AR inhibit: 31.0*; Lung fibro prol: 90.3

How did COC(=O)NNC(=O)c1ccc(C)c(Br)c1 do in these assays?
HCT116 PTEN-null: 97.5; bCat KO growth: 89.8

How did COc1cc(C(=O)NC2CCCc3ccccc32)ccc1OCC(=O)Nc1ccc(F)cc1 (stereo not drawn) do in these assays?
HCT116 PTEN-null: 81.0; bCat KO growth: 72.5

Results for CCCCc1c(C)c(C#N)c2nc3ccccc3n2c1Cl ?
HCT116 PTEN-null: 1.1*; bCat KO growth: 1.3*

What do the screens show for `COCc1cc(=O)[nH]c(Nc2nc3ccc(C)cc3o2)n1`?
HCT116 PTEN-null: 5.4; bCat KO growth: 6.6; HUVEC prolif 384: 38.7; H69AR inhibit: 21.4*; Lung fibro prol: 5.2*

Results for COc1cccc(/C=N/n2c(SC)nnc2-c2ccccc2)c1O ?
HCT116 PTEN-null: 31.2; bCat KO growth: 38.8; HUVEC prolif 384: 51.0; H69AR inhibit: 23.2*; Lung fibro prol: 89.3

What do the screens show for `Cc1cc2c(cc1C)CSC(c1ccc3ccccc3c1O)SC2`?
HCT116 PTEN-null: 91.2; bCat KO growth: 101.9; HUVEC prolif 384: 90.5; H69AR inhibit: 38.2*; Lung fibro prol: 97.7

How did O=C(COc1ccc2c(c1)CCC2)NCc1ccc(Cl)cc1 do in these assays?
HCT116 PTEN-null: 99.3; bCat KO growth: 99.3
